# Results from ChEMBL document CHEMBL1154352, “Toll-like receptor 7 selective synthetic oligoribonucleotide agonists: synthesis and structure-activity relationship studies” (J Med Chem, 2009).
# Activity calls are given as the source filed them. The calls are words filed in the database; no cut-off is given here.
# Columns and labels:
# Splenocyte [1] = experiment: Immunomodulatory activity in C57BL/6 mouse splenocytes bearing TLR7 receptor assessed as IL6 release at 100 ug/ml after 24 hrs by ELISA; assay type: functional, cell-based
# How it was run: (§1)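 C57BL/6 splenocytes in RPMI 1640 with 10% FBS, penicillin/streptomycin, 2 mM L-glutamine, plated at 5 × 10^6 cells/mL; compounds in PBS added, 37 °C for 24 h. Supernatant IL-12 and IL-6 by ELISA; representative of three independent experiments.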
# PBMC [2] = experiment: Immunomodulatory activity in human PBMC assessed as induction of TNFalpha at 100 ug/ml after 24 hrs; assay type: functional, cell-based
# How it was run: (§2)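 Human PBMCs plated at 5 × 10^6 cells/mL; compounds dissolved in PBS added at various concentrations, 37 °C for 24 h. Supernatant cytokines/chemokines quantified with human Luminex multiplex kit.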
# Homo sapiens = species on record: Homo sapiens; experiment: Ratio of human TLR7 activity to human TLR8 activity
# How it was run: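 TLR7/TLR8 ratio computed from fold NF-κB (SEAP reporter) activation in HEK293 cells stably expressing human TLR7 versus TLR8, compounds at 50 μg/mL, 18 h exposure; representative of three independent experiments.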
# [3] = biological target: T1, Toll-like receptor 9 (Mus musculus) (UniProt Q9EQU3); experiment: Activation of mouse TLR9 expressed in HEK293 assessed as induction of NF-kappaB activity reporter gene assay; assay type: cell-based
# T1 sequence (whole entry): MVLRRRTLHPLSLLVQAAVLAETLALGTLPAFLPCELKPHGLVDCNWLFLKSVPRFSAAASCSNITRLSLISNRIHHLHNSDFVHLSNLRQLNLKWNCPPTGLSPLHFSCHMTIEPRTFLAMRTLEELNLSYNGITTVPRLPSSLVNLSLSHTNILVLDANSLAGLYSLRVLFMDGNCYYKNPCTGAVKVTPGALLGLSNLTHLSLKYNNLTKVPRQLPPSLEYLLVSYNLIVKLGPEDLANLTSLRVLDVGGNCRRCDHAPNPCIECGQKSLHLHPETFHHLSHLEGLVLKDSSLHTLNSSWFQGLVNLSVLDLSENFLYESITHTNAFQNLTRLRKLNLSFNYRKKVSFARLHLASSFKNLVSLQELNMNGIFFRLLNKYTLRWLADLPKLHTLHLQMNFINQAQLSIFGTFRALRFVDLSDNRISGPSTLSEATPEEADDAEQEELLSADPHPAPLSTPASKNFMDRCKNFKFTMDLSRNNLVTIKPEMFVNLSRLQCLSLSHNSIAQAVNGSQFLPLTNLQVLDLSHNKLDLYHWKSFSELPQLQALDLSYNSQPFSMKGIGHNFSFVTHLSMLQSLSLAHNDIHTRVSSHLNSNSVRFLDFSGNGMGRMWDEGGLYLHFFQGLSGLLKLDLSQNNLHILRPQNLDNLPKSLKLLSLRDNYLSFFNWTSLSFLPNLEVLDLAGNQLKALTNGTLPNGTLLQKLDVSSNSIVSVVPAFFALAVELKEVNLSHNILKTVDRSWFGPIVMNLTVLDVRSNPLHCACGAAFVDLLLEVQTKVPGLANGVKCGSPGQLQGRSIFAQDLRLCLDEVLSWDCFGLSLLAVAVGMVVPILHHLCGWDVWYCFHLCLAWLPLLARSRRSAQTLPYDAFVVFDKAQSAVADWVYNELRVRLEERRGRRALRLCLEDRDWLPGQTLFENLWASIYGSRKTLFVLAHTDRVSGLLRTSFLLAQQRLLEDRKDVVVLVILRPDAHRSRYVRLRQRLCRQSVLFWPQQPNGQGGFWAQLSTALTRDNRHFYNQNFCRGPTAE
# Splenocyte [4] = experiment: Immunomodulatory activity in C57BL/6 mouse splenocytes bearing TLR7 receptor assessed as IL12 release at 100 ug/ml after 24 hrs by ELISA; assay type: functional, cell-based; how it was run: as §1
# PBMC [5] = experiment: Immunomodulatory activity in human PBMC assessed as induction of IFN-alpha at 100 ug/ml after 24 hrs
# [6] = biological target: Toll-like receptor 3 (Homo sapiens) (UniProt O15455); experiment: Activation of human TLR3 expressed in HEK293 assessed as induction of NF-kappaB activity reporter gene assay; assay type: cell-based
# Chain of Toll-like receptor 3 (Homo sapiens) (O15455 whole entry): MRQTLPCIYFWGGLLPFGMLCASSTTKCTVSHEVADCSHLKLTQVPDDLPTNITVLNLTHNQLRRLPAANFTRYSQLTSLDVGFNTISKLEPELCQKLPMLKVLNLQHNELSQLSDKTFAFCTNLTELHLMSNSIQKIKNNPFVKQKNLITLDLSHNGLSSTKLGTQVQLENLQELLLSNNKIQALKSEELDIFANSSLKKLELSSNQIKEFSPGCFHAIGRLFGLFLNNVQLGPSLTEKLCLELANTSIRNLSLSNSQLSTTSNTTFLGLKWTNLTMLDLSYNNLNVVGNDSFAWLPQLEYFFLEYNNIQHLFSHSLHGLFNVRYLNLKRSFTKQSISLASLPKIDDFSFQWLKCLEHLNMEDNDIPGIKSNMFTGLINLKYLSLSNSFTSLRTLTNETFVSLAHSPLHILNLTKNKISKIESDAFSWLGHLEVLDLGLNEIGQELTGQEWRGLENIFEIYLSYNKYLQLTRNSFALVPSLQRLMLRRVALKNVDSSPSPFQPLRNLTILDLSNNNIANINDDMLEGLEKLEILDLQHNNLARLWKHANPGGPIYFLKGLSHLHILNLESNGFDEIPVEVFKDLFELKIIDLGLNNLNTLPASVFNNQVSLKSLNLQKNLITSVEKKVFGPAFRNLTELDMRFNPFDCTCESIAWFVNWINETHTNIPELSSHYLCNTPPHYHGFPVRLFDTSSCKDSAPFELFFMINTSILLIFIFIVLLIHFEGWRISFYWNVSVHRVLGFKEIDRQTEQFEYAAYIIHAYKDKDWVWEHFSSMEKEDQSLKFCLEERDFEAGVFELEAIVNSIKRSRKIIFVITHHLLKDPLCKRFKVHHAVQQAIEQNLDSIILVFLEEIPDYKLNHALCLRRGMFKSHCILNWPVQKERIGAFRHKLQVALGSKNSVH
# [7] = biological target: T2, Toll-like receptor 7 (Homo sapiens) (UniProt Q9NYK1); experiment: Activation of human TLR7 expressed in HEK293XL assessed as fold induction of NF-kappaB activity at 50 ug/ml after 18 hrs by reporter gene assay relative to control
# T2 sequence (whole entry): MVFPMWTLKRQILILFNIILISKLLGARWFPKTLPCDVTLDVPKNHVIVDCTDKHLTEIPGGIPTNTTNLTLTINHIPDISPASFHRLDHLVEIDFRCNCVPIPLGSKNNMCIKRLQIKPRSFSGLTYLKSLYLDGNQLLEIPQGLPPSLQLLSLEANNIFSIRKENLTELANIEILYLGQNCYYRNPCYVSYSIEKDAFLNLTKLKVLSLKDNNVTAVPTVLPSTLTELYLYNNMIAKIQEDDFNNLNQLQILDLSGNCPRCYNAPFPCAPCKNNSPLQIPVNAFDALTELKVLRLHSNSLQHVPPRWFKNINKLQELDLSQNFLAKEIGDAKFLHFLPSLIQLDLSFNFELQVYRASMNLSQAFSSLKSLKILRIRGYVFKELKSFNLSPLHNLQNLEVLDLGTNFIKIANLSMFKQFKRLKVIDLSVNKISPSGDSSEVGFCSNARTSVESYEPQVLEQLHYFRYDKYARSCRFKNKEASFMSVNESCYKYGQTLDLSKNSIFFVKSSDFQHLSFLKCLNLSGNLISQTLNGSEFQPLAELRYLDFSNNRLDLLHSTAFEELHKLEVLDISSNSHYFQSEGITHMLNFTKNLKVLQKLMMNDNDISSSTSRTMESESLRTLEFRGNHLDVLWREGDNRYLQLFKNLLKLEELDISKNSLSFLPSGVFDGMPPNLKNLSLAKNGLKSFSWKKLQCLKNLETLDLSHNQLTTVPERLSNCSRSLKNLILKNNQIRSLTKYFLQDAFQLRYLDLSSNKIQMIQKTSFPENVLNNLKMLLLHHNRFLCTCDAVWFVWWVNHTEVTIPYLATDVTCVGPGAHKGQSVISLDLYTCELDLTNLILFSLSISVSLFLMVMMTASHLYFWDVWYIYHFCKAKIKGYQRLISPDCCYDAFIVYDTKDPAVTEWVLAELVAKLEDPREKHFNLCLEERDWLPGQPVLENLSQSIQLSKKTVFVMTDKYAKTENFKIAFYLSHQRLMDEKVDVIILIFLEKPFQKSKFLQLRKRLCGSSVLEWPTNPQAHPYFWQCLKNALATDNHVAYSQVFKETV
# How it was run: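 HEK293 cells stably expressing human TLR7 or TLR8, transiently transfected with SEAP reporter plasmid; medium replaced, SIMRA compounds added, 18 h incubation. Supernatant SEAP measured by QuantiBlue; expressed as fold increase in NF-κB activity over PBS control. Tabulated data at 50 μg/mL, representative of three independent experiments.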
# PBMC [8] = experiment: Immunomodulatory activity in human PBMC assessed as induction of IL12 at 100 ug/ml after 24 hrs; assay type: functional, cell-based; how it was run: as §2
Activity (Splenocyte [1]),Ratio (Homo sapiens),Activity [3],Activity (Splenocyte [4]),Activity [6],fold change (FC) [7],Compound,Activity (PBMC [2]) [pg/mL],IFN-alpha (PBMC [5]) [pg/mL],Activity (PBMC [8]) [pg/mL]
Active,53.8,inactive,Active,inactive,21.5,Nc1ccn([C@@H]2O[C@H](COP(=O)(S)O[C@H]3[C@@H](O)[C@H](n4cnc5c(N)ncnc54)O[C@@H]3COP(=O)(S)O[C@H]3[C@@H](O)[C@H](n4cnc5c(N)ncnc54)O[C@@H]3CO)[C@@H](OP(=O)(S)OC[C@H]3O[C@@H](n4ccc(=O)[nH]c4=O)[C@H](O)[C@@H]3OP(=O)(S)OC[C@H]3O[C@@H](n4ccc5c(=O)[nH]c(N)nc54)[C@H](O)[C@@H]3OP(=O)(S)OC[C@H]3O[C@@H](n4cnc5c(N)ncnc54)[C@H](O)[C@@H]3OP(=O)(S)OC[C@H]3O[C@@H](n4ccc(N)nc4=O)[C@H](O)[C@@H]3OP(=O)(S)OC[C@H]3O[C@@H](n4ccc5c(=O)[nH]c(N)nc54)[C@H](O)[C@@H]3OP(=O)(S)OC[C@H]3O[C@@H](n4ccc(N)nc4=O)[C@H](O)[C@@H]3OP(=O)(S)OC[C@H]3O[C@@H](n4ccc(=O)[nH]c4=O)[C@H](O)[C@@H]3OP(=O)(S)OC[C@H]3O[C@@H](n4ccc(=O)[nH]c4=O)[C@H](O)[C@@H]3OP(=O)(S)OCC(O)COP(=O)(S)O[C@H]3[C@@H](O)[C@H](n4ccc(=O)[nH]c4=O)O[C@@H]3COP(=O)(S)O[C@H]3[C@@H](O)[C@H](n4ccc(=O)[nH]c4=O)O[C@@H]3COP(=O)(S)O[C@H]3[C@@H](O)[C@H](n4ccc(N)nc4=O)O[C@@H]3COP(=O)(S)O[C@H]3[C@@H](O)[C@H](n4ccc5c(=O)[nH]c(N)nc54)O[C@@H]3COP(=O)(S)O[C@H]3[C@@H](O)[C@H](n4ccc(N)nc4=O)O[C@@H]3COP(=O)(S)O[C@H]3[C@@H](O)[C@H](n4cnc5c(N)ncnc54)O[C@@H]3COP(=O)(S)O[C@H]3[C@@H](O)[C@H](n4ccc5c(=O)[nH]c(N)nc54)O[C@@H]3COP(=O)(S)O[C@H]3[C@@H](O)[C@H](n4ccc(=O)[nH]c4=O)O[C@@H]3COP(=O)(S)O[C@H]3[C@@H](O)[C@H](n4ccc(N)nc4=O)O[C@@H]3COP(=O)(S)O[C@H]3[C@@H](O)[C@H](n4cnc5c(N)ncnc54)O[C@@H]3COP(=O)(S)O[C@H]3[C@@H](O)[C@H](n4cnc5c(N)ncnc54)O[C@@H]3CO)[C@H]2O)c(=O)n1 (stereo partly drawn),20.3,292,250
Active,69.7,inactive,Active,inactive,20.9,Nc1ccn([C@@H]2O[C@H](COP(=O)(S)O[C@H]3[C@@H](O)[C@H](n4cnc5c(N)ncnc54)O[C@@H]3COP(=O)(S)O[C@H]3[C@@H](O)[C@H](n4ccc5c(=O)[nH]c(N)nc54)O[C@@H]3COP(=O)(S)O[C@H]3[C@@H](O)[C@H](n4ccc(=O)[nH]c4=O)O[C@@H]3COP(=O)(S)O[C@H]3[C@@H](O)[C@H](n4ccc(=O)[nH]c4=O)O[C@@H]3COP(=O)(S)O[C@H]3[C@@H](O)[C@H](n4cnc5c(N)ncnc54)O[C@@H]3COP(=O)(S)O[C@H]3[C@@H](O)[C@H](n4cnc5c(N)ncnc54)O[C@@H]3CO)[C@@H](OP(=O)(S)OC[C@H]3O[C@@H](n4ccc5c(=O)[nH]c(N)nc54)[C@H](O)[C@@H]3OP(=O)(S)OC[C@H]3O[C@@H](n4ccc(N)nc4=O)[C@H](O)[C@@H]3OP(=O)(S)OC[C@H]3O[C@@H](n4ccc(=O)[nH]c4=O)[C@H](O)[C@@H]3OP(=O)(S)OC[C@H]3O[C@@H](n4ccc(=O)[nH]c4=O)[C@H](O)[C@@H]3OP(=O)(S)OCC(O)COP(=O)(S)O[C@H]3[C@@H](O)[C@H](n4ccc(=O)[nH]c4=O)O[C@@H]3COP(=O)(S)O[C@H]3[C@@H](O)[C@H](n4ccc(=O)[nH]c4=O)O[C@@H]3COP(=O)(S)O[C@H]3[C@@H](O)[C@H](n4ccc(N)nc4=O)O[C@@H]3COP(=O)(S)O[C@H]3[C@@H](O)[C@H](n4ccc5c(=O)[nH]c(N)nc54)O[C@@H]3COP(=O)(S)O[C@H]3[C@@H](O)[C@H](n4ccc(N)nc4=O)O[C@@H]3COP(=O)(S)O[C@H]3[C@@H](O)[C@H](n4cnc5c(N)ncnc54)O[C@@H]3COP(=O)(S)O[C@H]3[C@@H](O)[C@H](n4ccc5c(=O)[nH]c(N)nc54)O[C@@H]3COP(=O)(S)O[C@H]3[C@@H](O)[C@H](n4ccc(=O)[nH]c4=O)O[C@@H]3COP(=O)(S)O[C@H]3[C@@H](O)[C@H](n4ccc(=O)[nH]c4=O)O[C@@H]3COP(=O)(S)O[C@H]3[C@@H](O)[C@H](n4cnc5c(N)ncnc54)O[C@@H]3COP(=O)(S)O[C@H]3[C@@H](O)[C@H](n4cnc5c(N)ncnc54)O[C@@H]3CO)[C@H]2O)c(=O)n1 (stereo partly drawn),8.8,193,340
